According to publication PMC7867784 (Translational Lung Cancer Research, 2021):
“And” between values parts separate entries of the source, which are not always exact repeats. Identical values can stand only once.

Experiments:
RET-rearranged NSCLC [1] = test: ALL-RET phase 1/2 trial: antitumor efficacy; assay type: in vivo, human
Summary of the method: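 Patients with RET-rearranged NSCLC confirmed by at least 2 of 3 methods (multiplex RT-PCR, break-apart FISH, targeted NGS), previously treated with ≥1 chemotherapy regimen, ECOG PS 0–2, with measurable lesions. The test compound was given BID in 21-day cycles until respite, dose reduction or discontinuation criteria were met. Response was assessed by RECIST v1.1 on central review. DCR was defined as CR+PR+SD lasting at least 8 weeks.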

[2] = ALL-RET pharmacokinetic analysis; assay type: in vivo, human; settings: for free fraction of Cmin in a steady state: 450 mg BID; for AUC / Cmax / concentration at 10 h / Tmax: human, plasma, oral; for concentration at 10 h: Cmin (plasma concentration at 10 h after administration), mean ± SD [min–max]; for Tmax: median [min–max]
RET-rearranged NSCLC [3] = settings: 600 mg BID, non-Japanese RET rearrangement NSCLC, out of 8 patients; cited from earlier work
[4] = 450 mg BID, 25 RET-TKI-naïve patients
[5] = 450 mg BID, RET-TKI-naïve (n=25)
[6] = 450 mg BID, of 25 RET-TKI-naïve patients
[7] = 450 mg, Day 15, 450 mg BID, N=5
[8] = 600 mg, Day 15, 600 mg BID, N=3

CCc1cc2c(cc1N1CCC(N3CCOCC3)CC1)C(C)(C)c1[nH]c3cc(C#N)ccc3c1C2=O [alectinib]
patients who could continue treatment for more than 1 year (RET-rearranged NSCLC [1]; 450 mg BID): 5 | DCR (disease control rate, at 8 weeks) (RET-rearranged NSCLC [1]; [4]): 52% | patients with disease stabilization for more than 1 year (RET-rearranged NSCLC [1]; [4]): 5 | patients with disease stabilization for more than 1 year, percent (RET-rearranged NSCLC [1]; [4]): 20% | ORR (objective/overall response rate) (RET-rearranged NSCLC [1]; 450 mg BID, 25 RET-TKI-naïve patients, central review): 4% | median PFS (RET-rearranged NSCLC [1]; 450 mg BID, 25 RET-TKI-naïve patients, 95% CI 2.0–5.4): 3.4 months | median OS (RET-rearranged NSCLC [1]; 450 mg BID, 25 RET-TKI-naïve patients, 95% CI 5.4–NE): 19.0 months and 19 months | Best overall response NE (not evaluated), % (RET-rearranged NSCLC [1]; [5]): 8% | Best overall response PD, % (RET-rearranged NSCLC [1]; [5]): 40% | Best overall response PR, % (RET-rearranged NSCLC [1]; [5]): 4% | Best overall response SD, % (RET-rearranged NSCLC [1]; [5]): 48% | patients with disease control at 8 weeks (RET-rearranged NSCLC [1]; [6]): 13 | patients with objective response (RET-rearranged NSCLC [1]; [6]): 1 | treatment duration of the patient who showed PR (RET-rearranged NSCLC [1]; one patient with KIF5B-RET, phase 2, 450 mg BID): ~2 years | activity against RET-rearranged NSCLC (conclusion) (RET-rearranged NSCLC [1]; phase 1/2, Japanese patients): limited activity | free fraction of Cmin in a steady state [2]: < 4.8 ng/mL | free fraction of Cmin in a steady state ([2]; equivalent of ng/mL value): < 10 nM | AUC ([2]; 450 mg): 4820 ng·h/mL | Cmax ([2]; 450 mg): 576 ± 215 ng/mL | concentration at 10 h ([2]; 450 mg, Day 1, 450 mg, N=6): 118 ng/mL | concentration at 10 h [2, 7]: 483 ng/mL | Tmax ([2]; 450 mg, Day 1, 450 mg, N=6): 5.91 h | Tmax [2, 7]: 7.97 h | AUC ([2]; 600 mg): 8600 ng·h/mL | Cmax ([2]; 600 mg): 1050 ng/mL | concentration at 10 h ([2]; 600 mg, Day 1, 600 mg, N=6): 278 ng/mL | concentration at 10 h [2, 8]: 911 ng/mL | Tmax ([2]; 600 mg, Day 1, 600 mg, N=6): 7.01 h | Tmax [2, 8]: 5.77 h | patients with PR (RET-rearranged NSCLC [3]): 4
